Assay results taken from ChEMBL document CHEMBL4152263, “Novel anticancer hybrids from diazen-1-ium-1,2-diolate nitric oxide donor and ROS inducer plumbagin: Design, synthesis and biological evaluations” (Eur J Med Chem, 2018).
The source made the active and inactive calls. No cut-off for these calls is given here.

Tests used:
[1] = tested on: MDA-MB-231; assay: Cytotoxicity against human MDA-MB-231 cells assessed as growth inhibition at 10 uM after 48 hrs by MTT assay relative to control; format: functional; conditions: MDA-MB-231, 48 h, read-out: GI
Method in brief: (§1)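 Single-concentration MTT screen. Cells were seeded, allowed to adhere for 24 h, and exposed to compound for 48 h. MTT (5 mg/mL) was added for the last 4 h, then DMSO, with absorbance read at 570 nm. Result is inhibition rate (%) at the stated concentration; mean of three independent experiments.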

[2] = tested on: A549; assay: Cytotoxicity against human A549 cells assessed as growth inhibition at 10 uM after 48 hrs by MTT assay relative to control; format: functional; conditions: A549, 48 h, read-out: GI; method in brief: as §1
[3] = tested on: HepG2; assay: Cytotoxicity against human HepG2 cells assessed as growth inhibition at 10 uM after 48 hrs by MTT assay relative to control; format: functional; conditions: HepG2, 48 h, read-out: GI; method in brief: as §1
[4] = tested on: MDA-MB-231; assay: Cytotoxicity against human MDA-MB-231 cells assessed as growth inhibition after 48 hrs by MTT assay; format: functional, cell-based; conditions: MDA-MB-231, 48 h
Method in brief: (§2)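 Cells seeded at 5.0 × 10^4/ml and left 24 h to adhere, then exposed to a range of test-compound concentrations for 44 h. MTT (5 mg/mL) was added for a further 4 h at 37 °C. Supernatant was removed, DMSO added, and OD read at 570 nm. IC50 after 48 h total exposure; mean ± SD, n = 3.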

[5] = tested on: HepG2; assay: Cytotoxicity against human HepG2 cells assessed as growth inhibition after 48 hrs by MTT assay; format: functional, cell-based; conditions: HepG2, 48 h; method in brief: as §2
[6] = tested on: A549; assay: Cytotoxicity against human A549 cells assessed as growth inhibition after 48 hrs by MTT assay; format: functional, cell-based; conditions: A549, 48 h; method in brief: as §2
[7] = tested on: HCT-116; assay: Cytotoxicity against human HCT116 cells assessed as growth inhibition after 48 hrs by MTT assay; format: functional, cell-based; conditions: HCT-116, 48 h; method in brief: as §2
[8] = tested on: HK-2; assay: Cytotoxicity against human HK2 cells assessed as growth inhibition after 48 hrs by MTT assay; format: cell-based; conditions: HK-2, 48 h; method in brief: as §2
[9] = tested on: WRL68; assay: Cytotoxicity against human WRL68 cells assessed as growth inhibition after 48 hrs by MTT assay; format: cell-based; conditions: WRL68, 48 h; method in brief: as §2
[10] = tested on: A549; assay: Induction of reactive oxygen species formation in human A549 cells at 5 uM after 24 hrs by DCFH-DA probe-based flow cytometric analysis relative to control; format: functional
[11] = Drug metabolism in human A549 cells assessed as nitric oxide production at 5 uM after 24 hrs by Griess assay; format: ADME, cell-based; conditions: a549, 24 h
Method in brief: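 A549 cells were plated at 5.0 × 10^4/ml and treated in triplicate with compound at 5 μM for varying times up to 24 h. NO release was quantified as nitrite plus nitrate by Griess assay (commercial kit); mean ± SD, n = 3.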

[12] = Drug metabolism in human A549 cells assessed as nitric oxide production at 5 uM after 24 hrs in presence of nitric oxide scavenger carboxy-PTIO by Griess assay; format: ADME, cell-based; conditions: a549, 24 h
Method in brief: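 A549 cells were pre-incubated with the NO scavenger carboxy-PTIO (50 μM) for 1 h, then treated with compound (5 μM) for 24 h. Proliferation was read by MTT and NO by Griess assay (nitrite/nitrate); mean ± SD of three independent experiments.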

[13] = tested on: A549; assay: Cytotoxicity against human A549 cells assessed as growth inhibition at 5 uM after 24 hrs in presence of nitric oxide scavenger carboxy-PTIO by MTT assay

| Drug metabolism [11] | Drug metabolism [12] | Compound | inhibition of growth at 10 µM [1] [%] | inhibition of growth at 10 µM [2] [%] | inhibition of growth at 10 µM [3] [%] | IC50 [4] [µM] | IC50 [5] [µM] | IC50 [6] [µM] | IC50 [7] [µM] | IC50 [8] [µM] | IC50 [9] [µM] | fold change (FC) [10] | growth inhibition (GI) [13] |
| --- | --- | --- | --- | --- | --- | --- | --- | --- | --- | --- | --- | --- | --- |
|  |  | CC1=C(CCC(=O)OCCCCO/[N+]([O-])=N/N2CCOCC2)C(=O)c2c(O)cccc2C1=O | 29.4 | 24.4 | 28.8 |  |  |  |  |  |  |  |  |
|  |  | [O-]/[N+](=N\OCCl)N1CCOCC1 | 13.3 | 19.1 | 16.4 |  |  |  |  |  |  |  |  |
|  |  | CC1=C(CCCC(=O)OCO/[N+]([O-])=N/N2CCCC2)C(=O)c2c(O)cccc2C1=O | 70.8 | 65.6 | 69.7 | 6.97 | 7.12 | 9.24 | 9.32 | 18.1 | 16.6 |  |  |
|  |  | CC1=C(CCC(=O)OCCO/[N+]([O-])=N/N2CCOCC2)C(=O)c2c(O)cccc2C1=O | 35.7 | 30.3 | 32.5 |  |  |  |  |  |  |  |  |
|  |  | CC1=CC(=O)c2c(O)cccc2C1=O [PLUMBAGIN] | 73.8 | 60.7 | 58.9 | 6.5 | 9.17 | 8.9 | 9.8 | 23.6 | 15.4 | 1.34 |  |
|  |  | CC1=C(CCC(=O)OCCCO/[N+]([O-])=N/N2CCOCC2)C(=O)c2c(O)cccc2C1=O | 28.6 | 26.9 | 28 |  |  |  |  |  |  |  |  |
|  |  | CC1=C(CCC(=O)OCO/[N+]([O-])=N/N2CCCC2)C(=O)c2c(O)cccc2C1=O | 31.6 | 32.9 | 29.8 | 15.2 | 17.8 | 16.4 | 17.2 | 25.6 | 19.5 |  |  |
| Metabolite_Detected | Metabolite_Notdetected | CC1=C(CCCC(=O)OCO/[N+]([O-])=N/N2CCCCC2)C(=O)c2c(O)cccc2C1=O | 83.6 | 86.7 | 80.3 | 4.92 | 6.68 | 4.27 | 5.26 | 17.7 | > 40 |  | inactive |
